Experimental data taken from publication PMC11068522 (International Journal for Parasitology: Drugs and Drug …, 2024).
Where two headings read alike, the source gives them in different places.

Columns and labels:
[1] = tested on: intraerythrocytic stage P. falciparum (strain 3D7); test: In vitro antiplasmodial SYBR Green I-based fluorescence assay, 96 h, strain 3D7; type: cell-based, Plasmodium falciparum; details: for IC50: 96 h; for inhibition: 3D7, read-out: inhibition of parasite proliferation at the single (highest) concentration tested
Method in brief: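 Synchronous ring-stage parasites in O+ erythrocytes, 0.5% parasitemia and 1% hematocrit, in RPMI 1640 with HEPES, Glutamax, 11 mM glucose, 200 μM hypoxanthine, gentamicin and 0.6% Albumax II. […] Frozen at −80 °C, then SYBR Safe lysis (20 mM Tris pH 7.5, EDTA, saponin, Triton X-100). Fluorescence as % of untreated control; IC50 from four-parameter fit, mean ± SEM, n = 3.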

Solubility in DMSO = type: physicochemical; details: other compounds dissolved to 200 mM; these dissolved to between 10 and 100 mM
β-hematin formation = test: Detergent mediated β-hematin assay; type: biochemical; details: cell-free detergent mediated assay; Fig. S4
[2] = tested on: [Na^+]cyt of isolated trophozoite-stage 3D7 parasites (PfATP4); test: Cytosolic Na+ measurements; type: cell-based, Plasmodium falciparum; details: isolated 3D7 trophozoites; 13i 1 μM and 10 μM, cipargamin 50 nM; final 85–90 min
Method in brief: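 Saponin-freed trophozoite-stage 3D7 parasites loaded with SBFI, in 96-well plates at 37 °C in saline (125 mM NaCl, 5 mM KCl, 1 mM MgCl2, 20 mM glucose, 25 mM HEPES, pH 7.1). Controls: DMSO solvent (0.1–0.2% v/v) and a PfATP4-inhibitor positive control. Final [Na+]cyt averaged over 85–90 min of exposure. Three independent experiments on separate days, mean + SEM, Dunnett's test versus DMSO.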

[3] = Plasmodium falciparum, 3D7, 96 h, read-out: IC50 (P. falciparum proliferation), strain 3D7

In the case of `COc1cc(C)ccc1NC(=O)c1nccc2ccccc12` [Compound 12a], the IC50 [1, 3] is reported as 69 µM and the “solubility in DMSO” value (Solubility in DMSO) is reported as “lower solubility”.

For `COc1cc(C)ccc1NC(=O)c1ccc2ccccc2c1` [Compound 12b], the IC50 [1, 3] was 38 µM and the “effect on β-hematin formation” value (β-hematin formation) was “none”.

For `COc1cc(C)ccc1NC(=O)c1cnc2ccccc2c1` [Compound 12c], the IC50 [1, 3] was 62 µM.

In the case of `COc1cc(C)ccc1NC(=O)c1nccc2ccccc12.Cl` [Compound 12j], the “reduction of antiplasmodial activity relative to 12a” value ([1]; compared with isoquinoline carboxamide 12a, strain 3D7) is reported as “about 2 fold” and the IC50 ([1]; read-out: IC50 (P. falciparum proliferation), strain 3D7) is reported as 136 µM.

In the case of `COc1cc(C)ccc1NC(=S)c1nccc2ccccc12` [Compound 13a], the inhibition ([1]; Plasmodium falciparum) is reported as less than 50% and the “inhibition of proliferation of P. falciparum” value ([1]; at concentrations up to 200 μM, strain 3D7) is reported as no more than 50%.

With `COc1cc(C)ccc1NC(=S)c1ccc2ccccc2c1` [Compound 13b] the IC50 [1, 3] was 23 µM, the inhibition ([1]; Plasmodium falciparum) was greater than 50% and the “effect on β-hematin formation” value (β-hematin formation) was “none”.

In the case of `COc1cc(C)ccc1NC(=S)c1cnc2ccccc2c1` [Compound 13c], the IC50 [1, 3] is reported as 61 µM, the inhibition ([1]; Plasmodium falciparum) is reported as greater than 50% and the “solubility in DMSO” value (Solubility in DMSO) is reported as “lower solubility”.

`S=C(Nc1ccccc1)c1nccc2ccccc12` [Compound 13d] showed an inhibition ([1]; Plasmodium falciparum) of less than 50%.

Work on `S=C(Nc1ccccc1)c1cccnc1` [Compound 13h] yielded an inhibition ([1]; Plasmodium falciparum) of less than 50%.

In the case of `CCN(CC)CCCC(C)Nc1ccnc2cc(Cl)ccc12` (stereo not shown) [chloroquine, Chloroquine, reference compound], the “effect on β-hematin formation” value (β-hematin formation) is reported as “inhibited”.

With `C[C@H]1Cc2c([nH]c3cc(Cl)c(F)cc23)[C@@]2(N1)C(=O)Nc1ccc(Cl)cc12` [cipargamin] the “effect on [Na^+]cyt” value [2] was “significant increase”.
